{"source": "ChEMBL document CHEMBL2150928", "about": "“Symmetric kv1.5 blockers discovered by focused screening” (ACS Med Chem Lett, 2012)", "key": {"[1]": {"target": "Potassium voltage-gated channel subfamily A member 5 (Homo sapiens, UniProt P22460)", "sequence (P22460 whole entry)": "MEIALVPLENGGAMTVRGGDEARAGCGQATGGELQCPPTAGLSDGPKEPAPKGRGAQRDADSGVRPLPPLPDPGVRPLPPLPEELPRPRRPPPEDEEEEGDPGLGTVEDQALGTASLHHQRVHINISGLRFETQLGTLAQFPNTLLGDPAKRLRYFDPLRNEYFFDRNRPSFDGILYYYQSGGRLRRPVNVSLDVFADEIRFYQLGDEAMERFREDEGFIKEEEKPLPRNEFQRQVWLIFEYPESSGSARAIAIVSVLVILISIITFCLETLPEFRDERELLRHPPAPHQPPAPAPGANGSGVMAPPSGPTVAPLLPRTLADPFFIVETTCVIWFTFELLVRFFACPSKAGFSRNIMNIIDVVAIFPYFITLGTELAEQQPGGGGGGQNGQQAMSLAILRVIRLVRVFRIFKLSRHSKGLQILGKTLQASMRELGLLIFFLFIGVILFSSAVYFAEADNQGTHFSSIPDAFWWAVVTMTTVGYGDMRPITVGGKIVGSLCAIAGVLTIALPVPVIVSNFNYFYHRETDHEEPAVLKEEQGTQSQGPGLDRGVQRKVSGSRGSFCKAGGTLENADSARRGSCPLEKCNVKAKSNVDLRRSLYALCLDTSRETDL", "experiment": "Inhibition of human Kv1.5 ion channel after 3 mins by high-throughput planar patch clamp assay", "how_it_was_run": "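Electrophysiology run on IonWorks high-throughput planar patch clamp, following a previously published method. IC50 values come from concentration-response testing of compounds retested for LC/MS purity.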"}, "[2]": {"experiment": "Intrinsic clearance in human liver microsomes at 50 uM up to 45 mins", "format": "ADME, Microsome", "conditions": "read-out: CLH"}, "[3]": {"experiment": "Dissociation constant, pKa of the compound", "format": "physicochemical"}, "Cytochrome P450 2D6": {"target": "Cytochrome P450 2D6 (Homo sapiens, UniProt P10635)", "sequence (P10635 whole entry)": "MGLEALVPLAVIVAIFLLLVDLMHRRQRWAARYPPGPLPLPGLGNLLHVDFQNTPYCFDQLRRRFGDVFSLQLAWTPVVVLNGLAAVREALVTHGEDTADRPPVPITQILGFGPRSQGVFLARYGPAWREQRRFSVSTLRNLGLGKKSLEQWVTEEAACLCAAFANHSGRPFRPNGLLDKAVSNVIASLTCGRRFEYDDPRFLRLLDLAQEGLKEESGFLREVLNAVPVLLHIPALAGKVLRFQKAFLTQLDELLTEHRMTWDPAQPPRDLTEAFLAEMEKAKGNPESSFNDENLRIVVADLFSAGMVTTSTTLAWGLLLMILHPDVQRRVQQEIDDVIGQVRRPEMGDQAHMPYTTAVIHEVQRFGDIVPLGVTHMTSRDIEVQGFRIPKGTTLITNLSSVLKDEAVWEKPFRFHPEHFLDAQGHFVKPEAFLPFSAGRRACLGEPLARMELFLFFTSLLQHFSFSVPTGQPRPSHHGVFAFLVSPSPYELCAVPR", "experiment": "Inhibition of human recombinant CYP2D6 expressed in Escherichia coli", "format": "ADME"}, "[4]": {"experiment": "Fraction unbound in human plasma", "format": "ADME, cell-free"}, "[5]": {"experiment": "Intrinsic clearance in human hepatocytes assessed per million cells", "format": "ADME, cell-based, Hepatocyte", "conditions": "read-out: CLH"}, "[6]": {"experiment": "Octanol-water distribution coefficient, log D of the compound at pH 7.4 by shake-flask method", "format": "physicochemical"}, "[7]": {"target": "Voltage-gated inwardly rectifying potassium channel KCNH2 (Homo sapiens, UniProt Q12809)", "sequence (Q12809 whole entry)": "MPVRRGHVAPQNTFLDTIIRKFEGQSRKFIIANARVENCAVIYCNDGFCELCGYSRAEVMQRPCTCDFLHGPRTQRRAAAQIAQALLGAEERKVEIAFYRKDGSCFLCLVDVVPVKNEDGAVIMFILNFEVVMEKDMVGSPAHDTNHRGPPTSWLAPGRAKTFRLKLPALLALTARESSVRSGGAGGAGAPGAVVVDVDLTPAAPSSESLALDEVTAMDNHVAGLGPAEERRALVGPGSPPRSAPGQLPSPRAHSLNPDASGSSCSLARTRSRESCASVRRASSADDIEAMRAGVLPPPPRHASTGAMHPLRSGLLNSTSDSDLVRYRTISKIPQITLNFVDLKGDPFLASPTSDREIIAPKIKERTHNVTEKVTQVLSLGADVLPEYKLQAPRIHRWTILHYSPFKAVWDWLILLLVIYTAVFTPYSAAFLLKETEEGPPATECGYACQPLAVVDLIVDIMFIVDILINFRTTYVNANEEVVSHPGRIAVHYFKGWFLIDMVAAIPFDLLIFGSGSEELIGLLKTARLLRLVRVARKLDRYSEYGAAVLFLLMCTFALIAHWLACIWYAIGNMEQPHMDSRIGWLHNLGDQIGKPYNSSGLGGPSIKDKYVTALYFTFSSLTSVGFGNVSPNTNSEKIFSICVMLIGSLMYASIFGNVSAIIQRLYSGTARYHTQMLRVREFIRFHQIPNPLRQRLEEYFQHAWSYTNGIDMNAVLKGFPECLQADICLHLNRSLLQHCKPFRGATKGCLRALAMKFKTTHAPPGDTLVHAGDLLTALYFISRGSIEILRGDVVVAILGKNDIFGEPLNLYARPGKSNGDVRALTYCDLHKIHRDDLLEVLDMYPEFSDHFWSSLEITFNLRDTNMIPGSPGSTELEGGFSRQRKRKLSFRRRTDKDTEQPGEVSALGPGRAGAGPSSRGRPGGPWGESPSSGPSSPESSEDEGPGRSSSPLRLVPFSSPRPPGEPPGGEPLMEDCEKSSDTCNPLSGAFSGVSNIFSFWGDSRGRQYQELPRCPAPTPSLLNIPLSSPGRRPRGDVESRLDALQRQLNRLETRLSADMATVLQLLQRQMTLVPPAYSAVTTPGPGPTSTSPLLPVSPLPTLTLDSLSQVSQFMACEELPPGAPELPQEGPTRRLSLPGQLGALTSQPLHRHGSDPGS", "experiment": "Inhibition of human ERG expressed in CHOK1 cells", "format": "cell-based, CHO-K1"}, "Cytochrome P450 3A4": {"target": "Cytochrome P450 3A4 (Homo sapiens, UniProt P08684)", "sequence (P08684 whole entry)": "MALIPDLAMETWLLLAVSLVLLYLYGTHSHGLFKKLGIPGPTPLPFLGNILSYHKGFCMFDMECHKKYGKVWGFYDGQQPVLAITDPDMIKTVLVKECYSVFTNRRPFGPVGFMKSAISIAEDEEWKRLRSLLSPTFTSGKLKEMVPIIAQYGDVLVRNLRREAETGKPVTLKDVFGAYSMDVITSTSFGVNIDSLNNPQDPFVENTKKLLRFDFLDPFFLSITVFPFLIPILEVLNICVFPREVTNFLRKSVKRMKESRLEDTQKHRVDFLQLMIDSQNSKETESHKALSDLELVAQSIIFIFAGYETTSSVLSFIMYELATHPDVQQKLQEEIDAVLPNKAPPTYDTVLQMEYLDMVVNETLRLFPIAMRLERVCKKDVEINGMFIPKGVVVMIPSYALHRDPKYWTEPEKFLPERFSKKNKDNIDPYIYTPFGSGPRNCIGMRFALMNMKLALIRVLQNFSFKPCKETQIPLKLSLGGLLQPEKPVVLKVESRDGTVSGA", "experiment": "Inhibition of human recombinant CYP3A4 expressed in Escherichia coli", "format": "ADME"}, "[8]": {"experiment": "Apparent permeability from apical to basolateral side of human Caco2 cells", "format": "ADME, cell-based", "conditions": "Caco-2"}, "[9]": {"experiment": "Oral bioavailability in rat", "format": "ADME, organism-based", "conditions": "in vivo"}, "[10]": {"experiment": "Aqueous solubility of the compound at pH 7.4 after 24 hrs", "format": "physicochemical", "conditions": "aqueous medium"}, "[11]": {"experiment": "Volume of distribution at steady state in iv dosed rat", "format": "ADME, organism-based", "conditions": "in vivo, read-out: Vdss"}, "[12]": {"experiment": "Clearance in iv dosed rat", "format": "ADME, organism-based", "conditions": "in vivo"}, "[13]": {"experiment": "Half life in iv dosed rat", "format": "ADME, organism-based", "conditions": "in vivo"}}, "note": "The source made the active and inactive calls. The rule behind the calls is not given here."}
{"compound": "NC(c1ccccc1)C(O)c1ccccc1", "note": "(centres undefined)", "values": [{"measurement": "inhibition", "setting": "[1]", "value": "inactive"}]}
{"compound": "c1ccc([C@@H]([C@H](c2ccccc2)N2CCCCC2)N2CCCCC2)cc1", "values": [{"measurement": "microsomal CLint at 50 µM", "setting": "[2]", "value": 17.6, "unit": "µL/min/mg"}, {"measurement": "pKa", "setting": "[3]", "value": 11.4}, {"measurement": "IC50", "setting": "Cytochrome P450 2D6", "value": 0.316, "unit": "µM"}, {"measurement": "IC50", "setting": "[1]", "value": 0.2, "unit": "µM"}, {"measurement": "fraction unbound", "setting": "[4]", "value": 0.099}, {"measurement": "hepatocyte CLint", "setting": "[5]", "value": "< 4", "unit": "µL/min/1e6 cells"}, {"measurement": "logD", "setting": "[6]", "value": 4.1}, {"measurement": "IC50", "setting": "[7]", "value": 31.6, "unit": "µM"}, {"measurement": "IC50", "setting": "Cytochrome P450 3A4", "value": 15.8, "unit": "µM"}, {"measurement": "Papp A→B", "setting": "[8]", "value": 10.2, "unit": "×10⁻⁶ cm/s"}, {"measurement": "bioavailability", "setting": "[9]", "value": 26.6, "unit": "%"}, {"measurement": "solubility at 24 h", "setting": "[10]", "value": 81, "unit": "µM"}]}
{"compound": "c1ccc([C@@H]([C@H](c2ccccc2)N2CCCC2)N2CCCC2)cc1", "values": [{"measurement": "Vd", "setting": "[11]", "value": 6.4, "unit": "L/kg"}, {"measurement": "microsomal CLint at 50 µM", "setting": "[2]", "value": 21.6, "unit": "µL/min/mg"}, {"measurement": "clearance", "setting": "[12]", "value": 10.8, "unit": "mL/min/kg"}, {"measurement": "pKa", "setting": "[3]", "value": 10.5}, {"measurement": "IC50", "setting": "Cytochrome P450 2D6", "value": 0.316, "unit": "µM"}, {"measurement": "IC50", "setting": "[1]", "value": 0.3, "unit": "µM"}, {"measurement": "fraction unbound", "setting": "[4]", "value": 0.17}, {"measurement": "hepatocyte CLint", "setting": "[5]", "value": "< 4", "unit": "µL/min/1e6 cells"}, {"measurement": "logD", "setting": "[6]", "value": 3.3}, {"measurement": "IC50", "setting": "[7]", "value": 31.6, "unit": "µM"}, {"measurement": "IC50", "setting": "Cytochrome P450 3A4", "value": 12.6, "unit": "µM"}, {"measurement": "half-life", "setting": "[13]", "value": 7.1, "unit": "h"}, {"measurement": "Papp A→B", "setting": "[8]", "value": 13.3, "unit": "×10⁻⁶ cm/s"}, {"measurement": "bioavailability", "setting": "[9]", "value": 48.9, "unit": "%"}, {"measurement": "solubility at 24 h", "setting": "[10]", "value": 100, "unit": "µM"}]}
{"compound": "CC(=O)NC(c1ccccc1)C(O)c1ccccc1", "note": "(centres undefined)", "values": [{"measurement": "inhibition", "setting": "[1]", "value": "inactive"}]}
{"compound": "O[C@@H](c1ccccc1)[C@H](c1ccccc1)N1CCOCC1", "values": [{"measurement": "inhibition", "setting": "[1]", "value": "inactive"}]}
{"compound": "O=C(Cc1ccccc1)N[C@@H](c1ccccc1)[C@@H](O)c1ccccc1", "values": [{"measurement": "inhibition", "setting": "[1]", "value": "inactive"}]}
{"compound": "c1ccc(C2NCCOC2c2ccccc2)cc1", "note": "(centres undefined)", "values": [{"measurement": "inhibition", "setting": "[1]", "value": "inactive"}]}
{"compound": "c1ccc([C@H]([C@@H](c2ccccc2)N2CCCC2)N2CCCC2)cc1", "values": [{"measurement": "Vd", "setting": "[11]", "value": 7.9, "unit": "L/kg"}, {"measurement": "microsomal CLint at 50 µM", "setting": "[2]", "value": 12, "unit": "µL/min/mg"}, {"measurement": "clearance", "setting": "[12]", "value": 91.8, "unit": "mL/min/kg"}, {"measurement": "pKa", "setting": "[3]", "value": 10.4}, {"measurement": "IC50", "setting": "Cytochrome P450 2D6", "value": 0.2, "unit": "µM"}, {"measurement": "IC50", "setting": "[1]", "value": 0.6, "unit": "µM"}, {"measurement": "fraction unbound", "setting": "[4]", "value": 0.17}, {"measurement": "hepatocyte CLint", "setting": "[5]", "value": "< 4", "unit": "µL/min/1e6 cells"}, {"measurement": "logD", "setting": "[6]", "value": 3.2}, {"measurement": "IC50", "setting": "[7]", "value": 31.6, "unit": "µM"}, {"measurement": "IC50", "setting": "Cytochrome P450 3A4", "value": 12.6, "unit": "µM"}, {"measurement": "half-life", "setting": "[13]", "value": 1, "unit": "h"}, {"measurement": "Papp A→B", "setting": "[8]", "value": 14, "unit": "×10⁻⁶ cm/s"}, {"measurement": "bioavailability", "setting": "[9]", "value": 15.6, "unit": "%"}, {"measurement": "solubility at 24 h", "setting": "[10]", "value": 92, "unit": "µM"}]}
{"compound": "CC(C)[C@@H]1CC[C@@H](C)C[C@@H]1P(=O)(c1ccccc1)c1ccccc1", "values": [{"measurement": "logD", "setting": "[6]", "value": 6}]}
{"compound": "CN(C)[C@@H](c1ccccc1)[C@@H](O)c1ccccc1", "values": [{"measurement": "inhibition", "setting": "[1]", "value": "inactive"}]}
{"compound": "OC(c1ccccc1)C(NC1CCCCC1)c1ccccc1", "note": "(centres undefined)", "values": [{"measurement": "inhibition", "setting": "[1]", "value": "inactive"}]}
{"compound": "OC(c1ccccc1)C(c1ccccc1)N1CCNCC1", "note": "(centres undefined)", "values": [{"measurement": "inhibition", "setting": "[1]", "value": "inactive"}]}
{"compound": "CCCOc1ccc(C(O)C(c2ccccc2)N2CCCC2)cc1", "note": "(centres undefined)", "values": [{"measurement": "inhibition", "setting": "[1]", "value": "inactive"}]}
{"compound": "O[C@@H](c1ccccc1)[C@@H](c1ccccc1)N1CCCCC1", "values": [{"measurement": "inhibition", "setting": "[1]", "value": "inactive"}]}
{"compound": "c1ccc([C@H]([C@@H](c2ccccc2)N2CCCCC2)N2CCCCC2)cc1", "values": [{"measurement": "Vd", "setting": "[11]", "value": 16.4, "unit": "L/kg"}, {"measurement": "microsomal CLint at 50 µM", "setting": "[2]", "value": 14.1, "unit": "µL/min/mg"}, {"measurement": "clearance", "setting": "[12]", "value": 13.1, "unit": "mL/min/kg"}, {"measurement": "pKa", "setting": "[3]", "value": 11}, {"measurement": "IC50", "setting": "Cytochrome P450 2D6", "value": 0.126, "unit": "µM"}, {"measurement": "IC50", "setting": "[1]", "value": 0.2, "unit": "µM"}, {"measurement": "fraction unbound", "setting": "[4]", "value": 0.065}, {"measurement": "hepatocyte CLint", "setting": "[5]", "value": "< 4", "unit": "µL/min/1e6 cells"}, {"measurement": "logD", "setting": "[6]", "value": 4}, {"measurement": "IC50", "setting": "[7]", "value": 25.1, "unit": "µM"}, {"measurement": "IC50", "setting": "Cytochrome P450 3A4", "value": 20, "unit": "µM"}, {"measurement": "half-life", "setting": "[13]", "value": 15.1, "unit": "h"}, {"measurement": "Papp A→B", "setting": "[8]", "value": 10.3, "unit": "×10⁻⁶ cm/s"}, {"measurement": "bioavailability", "setting": "[9]", "value": 103, "unit": "%"}, {"measurement": "solubility at 24 h", "setting": "[10]", "value": 95, "unit": "µM"}]}
{"compound": "O[C@@H](c1ccccc1)[C@H](c1ccccc1)N1CCCC1", "values": [{"measurement": "inhibition", "setting": "[1]", "value": "inactive"}]}
